Test results published in ChEMBL document CHEMBL3611998, “Syntheses and studies of new forms of N-sulfonyloxy β-lactams as potential antibacterial agents and β-lactamase inhibitors” (Bioorg Med Chem, 2015).
Active and inactive are the calls of the source. The calls are words filed in the database; no cut-off is given here.

Experiments:
[1] = Inhibition of beta-lactamase CTX-M-14 (unknown origin) using nitrocefin substrate incubated for 10 mins
Summary of the method: (§1)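 Enzyme was preincubated with inhibitor at rt for 10 min in 50 mM sodium phosphate pH 7 with 0.1 mg/mL BSA. Inhibitor was tested at final concentrations of 160 μM to 3 nM (1:3 series, 8 points). Nitrocefin was then added at 50 μM, and hydrolysis was followed as OD 495 nm over time.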

[2] = Inhibition of beta-lactamase KPC-2 (unknown origin) using nitrocefin substrate incubated for 10 mins; summary of the method: as §1
[3] = Inhibition of beta-lactamase NDM1 (unknown origin) using imipenem substrate incubated for 10 mins
Summary of the method: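 NDM-1 was added as 50 μL of a 0.110 mg/mL solution and preincubated with inhibitor (final 160 μM to 3 nM, 8-point 1:3 series) for 10 min at rt. Buffer was 50 mM sodium phosphate pH 7 with 0.1 mg/mL BSA. 10 μM imipenem was then added, and its disappearance was monitored over time.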

Escherichia coli [4] = test: Antimicrobial activity against Escherichia coli DC2 at 2 mM incubated for 20 hrs by agar diffusion assay; format: functional; conditions: for zone of inhibition at 2000 µM: DC2, 20 h, read-out: DIZ
Summary of the method: (§2)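 The test solution was made as 20 mM in DMSO and diluted 10-fold in MeOH to 2 mM. Overnight LB cultures were adjusted to a 0.5 McFarland standard ([…] in 0.9% saline), and 0.1 mL was seeded into 34 mL Mueller-Hinton No. 2 agar at 47–50 °C. 50 μL was placed in 9.0 mm wells. Plates were incubated at 37 °C for 20 h, and inhibition zone diameters were measured by caliper.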

Pseudomonas aeruginosa [5] = test: Antimicrobial activity against wild type Pseudomonas aeruginosa K799 at 2 mM incubated for 20 hrs by agar diffusion assay; format: functional; conditions: K799, 20 h, read-out: DIZ; summary of the method: as §2
Pseudomonas aeruginosa [6] = test: Antimicrobial activity against Pseudomonas aeruginosa K799/61 at 2 mM incubated for 20 hrs by agar diffusion assay; format: functional; conditions: K799/61, 20 h, read-out: DIZ; summary of the method: as §2
Acinetobacter baumannii [7] = test: Antimicrobial activity against Acinetobacter baumannii ATCC 17961 at 2 mM incubated for 20 hrs by agar diffusion assay; format: functional; conditions: for zone of inhibition at 2000 µM: ATCC 17961, 20 h, read-out: DIZ; summary of the method: as §2
[8] = Inhibition of beta-lactamase PAM-2035 (unknown origin) using nitrocefin substrate incubated for 10 mins
[9] = Inhibition of beta-lactamase SHV-12 (unknown origin) using nitrocefin substrate incubated for 10 mins
Summary of the method: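 SHV-12 was added as 50 μL of a 0.111 mg/mL solution and preincubated for 10 min at rt with inhibitor (final 160 μM to 3 nM, 1:3 dilutions). Buffer was 50 mM sodium phosphate pH 7 with 0.1 mg/mL BSA. Reaction was started with 10 μM nitrocefin and followed as OD 495 nm over time.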

[10] = Inhibition of beta-lactamase AmpC (unknown origin) using nitrocefin substrate incubated for 10 mins; summary of the method: as §1
Micrococcus luteus [11] = test: Antimicrobial activity against Micrococcus luteus ATCC 10240 assessed as unclear inhibition zone at 2 mM incubated for 20 hrs by agar diffusion assay; format: functional; conditions: ATCC 10240, 20 h, read-out: DIZ; summary of the method: as §2
Staphylococcus aureus [12] = test: Antimicrobial activity against Staphylococcus aureus SG511 assessed as unclear inhibition zone at 2 mM incubated for 20 hrs by agar diffusion assay; format: functional; conditions: SG511, 20 h, read-out: DIZ; summary of the method: as §2
[13] = Inhibition of beta-lactamase OXA-48 (unknown origin) using nitrocefin substrate incubated for 10 mins; summary of the method: as §1
Mycolicibacterium vaccae [14] = test: Antimicrobial activity against Mycobacterium vaccae IMET 10670 assessed as very unclear inhibition zone at 2 mM incubated for 48 hrs by agar diffusion assay; format: functional; conditions: IMET 10670, 48 h, read-out: DIZ
Summary of the method: (§3)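 Seeded-agar well diffusion: 2 mM test solution (from 20 mM DMSO stock, diluted 10-fold in MeOH), 50 μL per 9.0 mm well. Inoculum was 0.1 mL of a 0.5 McFarland saline suspension ([…]) in 34 mL Mueller-Hinton No. 2 agar. Incubation was at 37 °C for 48 h, with plates photographed after 3 days. Zone diameters were measured by caliper.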

Escherichia coli [15] = test: Antimicrobial activity against Escherichia coli DC0 at 2 mM incubated for 20 hrs by agar diffusion assay; format: functional; conditions: for zone of inhibition at 2000 µM: DC0, 20 h, read-out: DIZ; summary of the method: as §2
Burkholderia dolosa = test: Antimicrobial activity against Burkholderia dolosa at 2 mM incubated for 20 hrs by agar diffusion assay; format: functional; conditions: read-out: DIZ; summary of the method: as §2
Bacillus spizizenii [16] = test: Antimicrobial activity against Bacillus subtilis ATCC 6633 at 2 mM incubated for 20 hrs by agar diffusion assay; format: functional; conditions: ATCC 6633, 20 h, read-out: DIZ; summary of the method: as §2
Mycolicibacterium vaccae [17] = test: Antimicrobial activity against Mycobacterium vaccae IMET 10670 at 2 mM incubated for 48 hrs by agar diffusion assay; format: functional; conditions: for zone of inhibition at 2000 µM: IMET 10670, 48 h, read-out: DIZ; summary of the method: as §3
Staphylococcus aureus [18] = test: Antimicrobial activity against Staphylococcus aureus SG511 at 2 mM incubated for 20 hrs by agar diffusion assay; format: functional; conditions: for zone of inhibition at 2000 µM: SG511, 20 h, read-out: DIZ; summary of the method: as §2
[19] = Inhibition of beta-lactamase VIM-1 (unknown origin) using nitrocefin substrate incubated for 10 mins
Escherichia coli [20] = test: Antimicrobial activity against Escherichia coli DC2 assessed as very very unclear inhibition zone at 2 mM incubated for 20 hrs by agar diffusion assay; format: functional; conditions: DC2, 20 h, read-out: DIZ; summary of the method: as §2
Bacillus spizizenii [21] = test: Antimicrobial activity against Bacillus subtilis ATCC 6633 assessed as unclear inhibition zone at 2 mM incubated for 20 hrs by agar diffusion assay; format: functional; conditions: ATCC 6633, 20 h, read-out: DIZ; summary of the method: as §2
Micrococcus luteus [22] = test: Antimicrobial activity against Micrococcus luteus ATCC 10240 at 2 mM incubated for 20 hrs by agar diffusion assay; format: functional; conditions: for zone of inhibition at 2000 µM: ATCC 10240, 20 h, read-out: DIZ; summary of the method: as §2
Staphylococcus aureus [23] = test: Antimicrobial activity against Staphylococcus aureus SG511 assessed as very unclear inhibition zone at 2 mM incubated for 20 hrs by agar diffusion assay; format: functional; conditions: SG511, 20 h, read-out: DIZ; summary of the method: as §2
Micrococcus luteus [24] = test: Antimicrobial activity against Micrococcus luteus ATCC 10240 assessed as very unclear inhibition zone at 2 mM incubated for 20 hrs by agar diffusion assay; format: functional; conditions: ATCC 10240, 20 h, read-out: DIZ; summary of the method: as §2
Acinetobacter baumannii [25] = test: Antimicrobial activity against Acinetobacter baumannii ATCC 17961 assessed as unclear inhibition zone at 2 mM incubated for 20 hrs by agar diffusion assay; format: functional; conditions: ATCC 17961, 20 h, read-out: DIZ; summary of the method: as §2
Mycolicibacterium vaccae [26] = test: Antimicrobial activity against Mycobacterium vaccae IMET 10670 assessed as unclear inhibition zone at 2 mM incubated for 48 hrs by agar diffusion assay; format: functional; conditions: IMET 10670, 48 h, read-out: DIZ; summary of the method: as §3
Bacillus spizizenii [27] = test: Antimicrobial activity against Bacillus subtilis ATCC 6633 assessed as very unclear inhibition zone at 2 mM incubated for 20 hrs by agar diffusion assay; format: functional; conditions: ATCC 6633, 20 h, read-out: DIZ; summary of the method: as §2

Compound	zone of inhibition at 2000 µM (Escherichia coli [4])	zone of inhibition at 2000 µM (Pseudomonas aeruginosa [5])	zone of inhibition at 2000 µM (Pseudomonas aeruginosa [6])	zone of inhibition at 2000 µM (Acinetobacter baumannii [7])	zone of inhibition at 2000 µM (Escherichia coli [15])	zone of inhibition at 2000 µM (Burkholderia dolosa)	zone of inhibition at 2000 µM (Bacillus spizizenii [16])	zone of inhibition at 2000 µM (Mycolicibacterium vaccae [17])	zone of inhibition at 2000 µM (Staphylococcus aureus [18])	zone of inhibition at 2000 µM (Escherichia coli [20])	zone of inhibition at 2000 µM (Micrococcus luteus [22])	diameter of the inhibition zone (DIZ) (Staphylococcus aureus [18])	other results
O=C1CC(CBr)N1OS(=O)(=O)c1cccc2ccccc12 (centres undefined)	0 mm	0 mm	0 mm	0 mm	0 mm	0 mm	12 mm						Ki [1]: > 160 µM; Ki [2]: > 160 µM; Ki [3]: > 160 µM; Ki [8]: > 160 µM; Ki [9]: 0.198 µM; Ki [10]: > 160 µM; zone of inhibition at 2000 µM (Micrococcus luteus [11]): 13.5 mm; zone of inhibition at 2000 µM (Staphylococcus aureus [12]): 14 mm; Ki [13]: 4.67 µM; zone of inhibition at 2000 µM (Mycolicibacterium vaccae [14]): 16 mm
O=C1CC(CBr)N1OS(=O)(=O)c1ccc2ccccc2c1 (centres undefined)		0 mm	0 mm	0 mm	0 mm	0 mm	13 mm	17 mm	13 mm	15 mm	12 mm		Ki [1]: > 160 µM; Ki [2]: > 160 µM; Ki [3]: > 160 µM; Ki [8]: > 160 µM; Ki [9]: 0.19 µM; Ki [10]: > 160 µM; Ki [19]: > 160 µM; Ki [13]: > 160 µM; zone of inhibition at 2000 µM (Bacillus spizizenii [21]): 17 mm
O=C1CC(CBr)N1OS(=O)(=O)c1ccc([N+](=O)[O-])cc1[N+](=O)[O-] (centres undefined)		0 mm	0 mm	0 mm	0 mm	0 mm	22 mm	32 mm		15 mm			zone of inhibition at 2000 µM (Staphylococcus aureus [23]): 23 mm; zone of inhibition at 2000 µM (Micrococcus luteus [24]): 16 mm; zone of inhibition at 2000 µM (Staphylococcus aureus [12]): 14 mm
Cc1ccc(S(=O)(=O)ON2C(=O)CC2Cn2cc(CNC(=O)c3cc(C(F)(F)F)ccc3Cl)nn2)cc1 (centres undefined)	0 mm	0 mm	0 mm		0 mm	0 mm		0 mm				Active	zone of inhibition at 2000 µM (Acinetobacter baumannii [25]): 13 mm; zone of inhibition at 2000 µM (Micrococcus luteus [11]): 13 mm; zone of inhibition at 2000 µM (Bacillus spizizenii [21]): 13 mm
O=C1CC(CBr)N1OS(=O)(=O)c1cccs1 (centres undefined)		0 mm	0 mm	0 mm	0 mm	0 mm	0 mm	0 mm	0 mm	16 mm	0 mm		
CC(C)c1cc(C(C)C)c(S(=O)(=O)ON2C(=O)CC2CBr)c(C(C)C)c1 (centres undefined)		0 mm	0 mm	0 mm	0 mm	0 mm	0 mm		0 mm				Ki [1]: > 160 µM; Ki [2]: > 160 µM; Ki [3]: > 160 µM; zone of inhibition at 2000 µM (Mycolicibacterium vaccae [26]): 14 mm; diameter of the inhibition zone (DIZ) (Escherichia coli [4]): Active; Ki [8]: > 160 µM; Ki [9]: > 160 µM; zone of inhibition at 2000 µM (Micrococcus luteus [24]): 19 mm; Ki [10]: > 160 µM; Ki [13]: > 160 µM
COc1ccc(S(=O)(=O)ON2C(=O)CC2CBr)cc1 (centres undefined)		0 mm	0 mm	0 mm	0 mm	0 mm			0 mm	15 mm	0 mm		zone of inhibition at 2000 µM (Mycolicibacterium vaccae [26]): 17 mm; zone of inhibition at 2000 µM (Bacillus spizizenii [27]): 11 mm
CCOC(=O)c1cn(CC2CC(=O)N2OS(=O)(=O)c2ccc(C)cc2)nn1 (centres undefined)	0 mm	0 mm	0 mm	0 mm	0 mm	0 mm		0 mm	0 mm		0 mm		zone of inhibition at 2000 µM (Bacillus spizizenii [27]): 15 mm
CN(C)c1cccc2c(S(=O)(=O)ON3C(=O)CC3CBr)cccc12 (centres undefined)		0 mm	0 mm	0 mm		0 mm	0 mm	16 mm	13 mm	14 mm	12 mm		diameter of the inhibition zone (DIZ) (Escherichia coli [15]): Active
O=C1CC(CBr)N1OS(=O)(=O)c1ccc([N+](=O)[O-])cc1 (centres undefined)		0 mm	0 mm	11 mm	0 mm	0 mm	14 mm	0 mm		14 mm	0 mm	Active	
Cc1ccc(S(=O)(=O)ON2C(=O)CC2CSC2=NCCS2)cc1 (centres undefined)		0 mm	0 mm	0 mm	0 mm	0 mm	0 mm			14 mm	0 mm	Active	diameter of the inhibition zone (DIZ) (Mycolicibacterium vaccae [17]): Active
Cc1ccc(S(=O)(=O)ON2C(=O)CC2CBr)cc1 (centres undefined)		0 mm	0 mm		0 mm	0 mm				13 mm		Active	zone of inhibition at 2000 µM (Mycolicibacterium vaccae [26]): 17 mm; zone of inhibition at 2000 µM (Bacillus spizizenii [27]): 11 mm; diameter of the inhibition zone (DIZ) (Acinetobacter baumannii [7]): Active; diameter of the inhibition zone (DIZ) (Micrococcus luteus [22]): Active
Cc1ccc(S(=O)(=O)ON2C(=O)CC2Cn2cc(CNC(=O)c3ccccc3)nn2)cc1 (centres undefined)	0 mm	0 mm	0 mm	0 mm	0 mm	0 mm	0 mm	0 mm	0 mm		0 mm		
